The record followed here is ChEMBL document CHEMBL3352416, “Discovery of carbohybrid-based 2-aminopyrimidine analogues as a new class of rapid-acting antimalarial agents using image-based cytological profiling assay” (J Med Chem, 2014).

For data set [1], the system named is Plasmodium falciparum. Kind of data set: Antimalarial activity against Plasmodium falciparum K1 by automated image mining based cytological profiling assay. The class given is functional, organism-based. The essentials:
(§1)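 Parasite cultures in 384-well format, read by automated imaging. Infected erythrocytes detected by DAPI nuclear staining against WGA-AlexaFluor 488 host-cell stain, and viability by Mitotracker Red CMXRos. Total culture parasitaemia quantified. EC50 given as mean±SD of two independent experiments, each in duplicate.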

Data set [2] deals with Plasmodium falciparum. Kind of data set: Antimalarial activity against Plasmodium falciparum W2 by automated image mining based cytological profiling assay. The class given is functional, organism-based. The essentials: as §1
Data set [3] relates to Plasmodium falciparum. In words: Antimalarial activity against Plasmodium falciparum HB3 by automated image mining based cytological profiling assay. Type of data set: functional. The essentials:
as §1

Data set [4] in a line: Selectivity index, ratio of CC50 for human HepG2 cells to EC50 for Plasmodium falciparum. Type of data set: toxicity, cell-based. The settings on record: read-out: Ratio CC50/EC50. In outline: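 Ratio of HepG2 CC50 (resazurin assay) to the highest EC50 among P. falciparum K1, HB3 and W2. Parasite EC50 values are means of two independent experiments, each run in duplicate.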

The subject of data set [5] is Plasmodium falciparum. In words: Antimalarial activity against tightly synchronized Plasmodium falciparum K1 assessed as parasite stage accumulation index at early ring stages at 10 uM treated at 6 to 30 hrs post-invasion by automated image mining based cytological profiling assay. The class given is functional, organism-based.
For data set [6], the system named is Plasmodium falciparum. Kind of data set: Antimalarial activity against tightly synchronized Plasmodium falciparum K1 assessed as parasite stage accumulation index at late ring stages at 10 uM treated at 6 to 30 hrs post-invasion by automated image mining based cytological profiling assay. Type of data set: functional, organism-based.
In data set [7] the test system is Plasmodium falciparum. In words: Antimalarial activity against tightly synchronized Plasmodium falciparum K1 assessed as parasite stage accumulation index at trophozoites stages at 10 uM treated at 6 to 30 hrs post-invasion by automated image mining based cytological profiling assay. Type of data set: functional, organism-based.
Data set [8] concerns Plasmodium falciparum. In words: Antimalarial activity against tightly synchronized Plasmodium falciparum K1 assessed as parasite stage accumulation index at schizonts stages at 10 uM treated at 6 to 30 hrs post-invasion by automated image mining based cytological profiling assay. The class given is functional, organism-based.
The nature of data set [9]: Stability in human liver microsomes assessed as remaining compound level at 1 uM incubated for 5 mins in presence of NADPH measured after 30 mins by LC/MS/MS method. Type of data set: ADME. The settings on record: read-out: Stability. In outline: (§2)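 Percent parent compound remaining after 30 min incubation with liver microsomes; n = 3.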
Background: Microsomes from liver hold many membrane-bound enzymes, among them those of drug oxidation.

The nature of data set [10]: Stability in mouse liver microsomes assessed as remaining compound level at 1 uM incubated for 5 mins in presence of NADPH measured after 30 mins by LC/MS/MS method. The settings on record: read-out: Stability. Type of data set: ADME. The essentials:
as §2

Data set [11] in a line: Tmax in Sprague-Dawley rat at 1 mg/kg, ip. The settings on record: in vivo. The class given is ADME, organism-based. More on the design: dose 1 mg/kg, route intraperitoneal.
Data set [12] is described as follows: Tmax in Sprague-Dawley rat at 5 mg/kg, ip. The settings on record: in vivo. Set-up: dose 5 mg/kg, route intraperitoneal. The class given is ADME, organism-based.
The nature of data set [13]: Cmax in Sprague-Dawley rat at 1 mg/kg, ip. Particulars: in vivo. Set-up: dose 1 mg/kg, route intraperitoneal. The class given is ADME, organism-based.
A short description of data set [14]: Cmax in Sprague-Dawley rat at 5 mg/kg, ip. Type of data set: ADME, organism-based. More on the design: dose 5 mg/kg, route intraperitoneal. Particulars: in vivo.
A short description of data set [15]: AUC in Sprague-Dawley rat at 1 mg/kg, ip. The class given is ADME, organism-based. Set-up: dose 1 mg/kg, route intraperitoneal. The settings on record: plasma.
Data set [16] is described as follows: AUC in Sprague-Dawley rat at 5 mg/kg, ip. More on the design: dose 5 mg/kg, route intraperitoneal. Type of data set: ADME, organism-based. Particulars: plasma.
The nature of data set [17]: Half life in Sprague-Dawley rat at 1 mg/kg, ip. Type of data set: ADME, organism-based. More on the design: dose 1 mg/kg, route intraperitoneal. Particulars: in vivo.
Data set [18] in a line: Half life in Sprague-Dawley rat at 5 mg/kg, ip. The class given is ADME, organism-based. Set-up: dose 5 mg/kg, route intraperitoneal. Particulars: in vivo.
In data set [19] the test system is Plasmodium chabaudi. Kind of data set: Antimalarial activity against Plasmodium chabaudi infected in BALB/c mouse assessed as reduction in parasitaemia level treated intraperitoneally on day 1 to day 3 post-infection measured on day 4 post-infection by Giemsa staining based light microscopy. Type of data set: functional. Particulars: for ED50: ip. The essentials: (§3)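 Groups of five BALB/c mice infected i.p. with 2 × 10^7 P. chabaudi-parasitized erythrocytes. Day 1 pre-treatment parasitaemia read from tail-blood thin smears, then i.p. dosing at 0.03, 0.3, 3, 10 or 30 mg/kg, repeated for two more days. Day 4 parasitaemia scored by light microscopy of Giemsa-stained thin smears; dose-response evaluated by probit analysis.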

Data set [20] relates to Plasmodium chabaudi. In words: Antimalarial activity against Plasmodium chabaudi infected in BALB/c mouse assessed as reduction in accumulation of ring-stage parasites level at 3 to 30 mg/kg, ip treated on day 1 to day 3 post-infection measured on day 4 post-infection by Giemsa staining based light microscopy. Type of data set: functional, organism-based. In outline:
as §3

Data set [21] relates to Plasmodium chabaudi. Kind of data set: Antimalarial activity against Plasmodium chabaudi infected in BALB/c mouse assessed as reduction in blood parasitaemia level at 3 to 30 mg/kg, ip treated on day 1 to day 3 post-infection measured on day 4 post-infection by Giemsa staining based light microscopy. The class given is functional, organism-based. The essentials: as §3

Calls of active or inactive are those of the source. The rule behind the calls is not given here.

As usually defined, the EC50 is the midpoint of the concentration-response curve. High values mean a need for much substance, low ones an effect from little substance. As usually defined, the Tmax is the time at which the peak concentration occurs. A word on the Cmax: it is the maximum level reached in the sampled fluid or tissue. Usually AUC stands for the area under the concentration-time curve, a measure of exposure. Read a low AUC as low exposure. Broadly, the half-life is the time in which the quantity being followed falls by half. Higher therefore signals slow decline. Broadly, the ED50 is the dose at which the effect has come halfway, by size or by number of responders. Turning to `COc1ccc(CO[C@H]([C@H](OCc2ccc(OC)cc2)c2cnc(N(C)C)nc2)[C@@H](COC(c2ccccc2)(c2ccccc2)c2ccccc2)OS(C)(=O)=O)cc1`, the EC50 with Plasmodium falciparum [1] stood at 116 nM; in the data set with Plasmodium falciparum [2], 104 nM; in the data set with Plasmodium falciparum [3], 104 nM. In [4], the selectivity ratio is greater than 680. Besides, the outcome with Plasmodium falciparum [5], in the data set on Plasmodium falciparum [6], in the data set with Plasmodium falciparum [7] and with Plasmodium falciparum [8] was Active. Besides, the remaining at 30 min, 1 µM in data set [9] is 88.1%. Also, in data set [10], the remaining at 0.5 h, 1 µM came out at 88.6%. Moreover, the time to peak (Tmax) in data set [11] and in data set [12] was 1 h in each case. Besides, the Cmax in [13] was determined as 1800 ng/mL; in [14], 12900 ng/mL. In addition, the AUC came to 9790 ng·h/mL in [15] and 41300 ng·h/mL in data set [16]. Besides, the half-life in data set [17] was 10.3 h; in data set [18] it was 10.6 h. The inhibition result with Plasmodium chabaudi [19] is “Dose dependent effect”. The ED50 with Plasmodium chabaudi [19] amounted to 0.32 mg/kg. In addition, the inhibition entry in the data set with Plasmodium chabaudi [20] and in the data set on Plasmodium chabaudi [21] was “Active” each time.
As for `COc1ccc(CO[C@@H]([C@H](COC(c2ccccc2)(c2ccccc2)c2ccccc2)N=[N+]=[N-])[C@H](OCc2ccc(OC)cc2)c2cnc(N(C)C)nc2)cc1`, the half-maximal effective concentration (EC50) in the data set on Plasmodium falciparum [1] was 92 nM; in the data set on Plasmodium falciparum [2] it was 80 nM; in the data set on Plasmodium falciparum [3], 80 nM. Further, the selectivity ratio in [4] was greater than 1000. In addition, the result in the data set with Plasmodium falciparum [5], in the data set on Plasmodium falciparum [6], in the data set with Plasmodium falciparum [7] and in the data set on Plasmodium falciparum [8] was Active. In data set [9], the remaining at 30 min, 1 µM worked out at 89%. The remaining at 0.5 h, 1 µM in [10] stood at 81.6%. Moreover, the values for the time to peak (Tmax) in data set [11] and in data set [12] were 3.4 h and 4 h, respectively. In addition, the maximum concentration (Cmax) in data set [13] was 1030 ng/mL; in data set [14], 3070 ng/mL. In addition, the values for the area under the curve (AUC) in [15] and in data set [16] were 8200 ng·h/mL and 26600 ng·h/mL, respectively. In addition, the half-life was 6.36 h in data set [17] and 5.78 h in data set [18]. Besides, the inhibition entry in the data set with Plasmodium chabaudi [19] is “Dose dependent effect”. The ED50 in the data set on Plasmodium chabaudi [19] was 0.12 mg/kg. The inhibition result with Plasmodium chabaudi [20] and in the data set with Plasmodium chabaudi [21] was “Active” each time.
